According to ChEMBL document CHEMBL1142785, “Synthesis of novel curcumin mimics with asymmetrical units and their anti-angiogenic activity” (Bioorg Med Chem Lett, 2005):
Values after ≈ are worked out from the molar mass of the structure shown.

How the values were obtained:
Vero = assay: Inhibitory concentration for cytotoxic activity against Vero cell line; assay type: functional, cell-based; conditions: Chlorocebus sabaeus
Outline: (§1)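 […] cytotoxicity measured by MTT assay on B16, Vero, U87 and SiHa cells, run alongside HUVEC for selectivity comparison.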

HUVEC [1] = assay: Inhibitory concentration against human umbilical vein endothelial cells(HUVEC) growth; assay type: functional, cell-based
Outline: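 Human umbilical vein endothelial cell (HUVEC) proliferation assay; IC50 derived by nonlinear regression.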

[2] = Inhibitory concentration for cytotoxic activity against U87 cell line; assay type: functional, cell-based, U-87MG ATCC; conditions: Homo sapiens, U-87 MG; outline: as §1
B16 = assay: Inhibitory concentration for cytotoxic activity against B16 cell line; assay type: functional, cell-based; conditions: Mus musculus; outline: as §1
SiHa = assay: Inhibitory concentration for cytotoxic activity against SiHa cell line; assay type: functional, cell-based; conditions: Homo sapiens; outline: as §1
HUVEC [3] = assay: Percentage tube formation inhibition against human umbilical vein endothelial cells(HUVEC) at a concentration of 5 ug/mL; assay type: functional
Outline: (§2)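 HUVEC tube formation with test agent at 10, 5 or 2.5 µg/mL; total tube length per field quantified by image analysis and expressed as a percentage of the untreated control.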

HUVEC [4] = assay: Percentage tube formation inhibition against human umbilical vein endothelial cells(HUVEC) at a concentration of 10 ug/mL; assay type: functional; outline: as §2
HUVEC [5] = assay: Percentage tube formation inhibition against human umbilical vein endothelial cells(HUVEC) at a concentration of 2.5 ug/mL; assay type: functional; outline: as §2

Q: With `COc1cc(/C=C/C(=O)c2cccc(NC(=O)c3ccccc3)c2)ccc1O` as the compound, how does the IC50 (Vero) read?
A: 3.47 µg/mL (≈ 9.29 µM)

Q: What about the IC50 (HUVEC [1]) of the same compound?
A: 0.37 µg/mL (≈ 0.991 µM)

Q: What about the IC50 [2] of the same compound?
A: 8.82 µg/mL (≈ 23.6 µM)

Q: What about the IC50 (B16) of the same compound?
A: 0.82 µg/mL (≈ 2.2 µM)

Q: What about the IC50 (SiHa) of the same compound?
A: 4.57 µg/mL (≈ 12.2 µM)

Q: What about the inhibition at 5 µg/mL (HUVEC [3]) of the same compound?
A: 48%

Q: And the inhibition at 10 µg/mL (HUVEC [4])?
A: 69%

Q: Which results are given for `COc1cc(/C=C/C(=O)c2cccc(NC(=O)c3cccs3)c2)ccc1O`?
A: IC50 (Vero): 3.98 µg/mL (≈ 10.5 µM); IC50 (HUVEC [1]): 0.38 µg/mL (≈ 1 µM); IC50 [2]: 14.7 µg/mL (≈ 38.7 µM); IC50 (B16): 6.93 µg/mL (≈ 18.3 µM); inhibition at 2.5 µg/mL (HUVEC [5]): 71%; IC50 (SiHa): 6.57 µg/mL (≈ 17.3 µM); inhibition at 5 µg/mL (HUVEC [3]): 80%; inhibition at 10 µg/mL (HUVEC [4]): 90%

Q: For `COc1cc(/C=C/C(=O)c2cccc(NC(=O)c3ccc(Cl)cc3)c2)ccc1O`, which IC50 (Vero) is on record?
A: 3.82 µg/mL (≈ 9.37 µM)

Q: What about the IC50 (HUVEC [1]) of the same compound?
A: 0.76 µg/mL (≈ 1.86 µM)

Q: And the IC50 [2]?
A: > 50 µg/mL

Q: What about the IC50 (B16) of the same compound?
A: 0.59 µg/mL (≈ 1.45 µM)

Q: And the IC50 (SiHa)?
A: 2.3 µg/mL (≈ 5.64 µM)

Q: And the inhibition at 5 µg/mL (HUVEC [3])?
A: 42%

Q: What about the inhibition at 10 µg/mL (HUVEC [4]) of the same compound?
A: 66%

Q: Which results are given for `COC(=O)C(=O)Nc1cccc(C(=O)/C=C/c2ccc(O)c(OC)c2)c1`?
A: IC50 (Vero): 3.55 µg/mL (≈ 9.99 µM); IC50 (HUVEC [1]): 1.5 µg/mL (≈ 4.22 µM); IC50 [2]: 12.2 µg/mL (≈ 34.4 µM); IC50 (B16): 4.41 µg/mL (≈ 12.4 µM); IC50 (SiHa): 7.71 µg/mL (≈ 21.7 µM); inhibition at 5 µg/mL (HUVEC [3]): 20%; inhibition at 10 µg/mL (HUVEC [4]): 43%

Q: For `CCCC(=O)Nc1cccc(C(=O)/C=C/c2ccc(O)c(OC)c2)c1`, which IC50 (Vero) is on record?
A: 2.04 µg/mL (≈ 6.01 µM)

Q: And the IC50 (HUVEC [1])?
A: 1.27 µg/mL (≈ 3.74 µM)

Q: And the IC50 [2]?
A: 5.56 µg/mL (≈ 16.4 µM)

Q: And the IC50 (B16)?
A: 1.43 µg/mL (≈ 4.21 µM)

Q: What about the inhibition at 2.5 µg/mL (HUVEC [5]) of the same compound?
A: 40%

Q: And the IC50 (SiHa)?
A: 3.94 µg/mL (≈ 11.6 µM)

Q: And the inhibition at 5 µg/mL (HUVEC [3])?
A: 57%

Q: And the inhibition at 10 µg/mL (HUVEC [4])?
A: 87%

Q: Which IC50 (Vero) does the source give for `COc1cc(/C=C/C(=O)c2cccc(NC(=O)C(C)C)c2)ccc1O` here?
A: 3.47 µg/mL (≈ 10.2 µM)

Q: What about the IC50 (HUVEC [1]) of the same compound?
A: 1.44 µg/mL (≈ 4.24 µM)

Q: And the IC50 [2]?
A: 8.31 µg/mL (≈ 24.5 µM)

Q: And the IC50 (B16)?
A: 1.09 µg/mL (≈ 3.21 µM)

Q: What about the inhibition at 2.5 µg/mL (HUVEC [5]) of the same compound?
A: 11%

Q: What about the IC50 (SiHa) of the same compound?
A: 5.96 µg/mL (≈ 17.6 µM)

Q: What about the inhibition at 5 µg/mL (HUVEC [3]) of the same compound?
A: 51%

Q: And the inhibition at 10 µg/mL (HUVEC [4])?
A: 56%

Q: Which results are given for `COc1cc(/C=C/C(=O)c2cccc(NC(=O)c3c(Cl)cccc3Cl)c2)ccc1O`?
A: IC50 (Vero): 2.48 µg/mL (≈ 5.61 µM); IC50 (HUVEC [1]): 0.46 µg/mL (≈ 1.04 µM); IC50 [2]: 17.8 µg/mL (≈ 40.3 µM); IC50 (B16): 1.58 µg/mL (≈ 3.57 µM); inhibition at 2.5 µg/mL (HUVEC [5]): 53%; IC50 (SiHa): 3.56 µg/mL (≈ 8.05 µM); inhibition at 5 µg/mL (HUVEC [3]): 88%; inhibition at 10 µg/mL (HUVEC [4]): 99%

Q: With `COc1cc(/C=C/C(=O)c2cccc(N)c2)ccc1O` as the compound, how does the IC50 (Vero) read?
A: 6.02 µg/mL (≈ 22.4 µM)

Q: What about the IC50 (HUVEC [1]) of the same compound?
A: 2.87 µg/mL (≈ 10.7 µM)

Q: And the IC50 [2]?
A: 7.71 µg/mL (≈ 28.6 µM)

Q: What about the IC50 (B16) of the same compound?
A: 11.5 µg/mL (≈ 42.6 µM)

Q: And the inhibition at 2.5 µg/mL (HUVEC [5])?
A: 20%

Q: What about the IC50 (SiHa) of the same compound?
A: 12.3 µg/mL (≈ 45.8 µM)

Q: What about the inhibition at 5 µg/mL (HUVEC [3]) of the same compound?
A: 50%

Q: What about the inhibition at 10 µg/mL (HUVEC [4]) of the same compound?
A: 90%

Q: For `COc1cc(/C=C/C(=O)c2cccc(NC(=O)c3ccco3)c2)ccc1O`, which IC50 (Vero) is on record?
A: 3.11 µg/mL (≈ 8.56 µM)

Q: What about the IC50 (HUVEC [1]) of the same compound?
A: 0.38 µg/mL (≈ 1.05 µM)

Q: And the IC50 [2]?
A: 6.65 µg/mL (≈ 18.3 µM)

Q: And the IC50 (B16)?
A: 5.46 µg/mL (≈ 15 µM)

Q: What about the inhibition at 2.5 µg/mL (HUVEC [5]) of the same compound?
A: 61%

Q: And the IC50 (SiHa)?
A: 0.76 µg/mL (≈ 2.09 µM)

Q: And the inhibition at 5 µg/mL (HUVEC [3])?
A: 82%

Q: And the inhibition at 10 µg/mL (HUVEC [4])?
A: 100%

Q: For `COc1cc(/C=C/C(=O)c2cccc(NC(=O)c3ccc(Cl)cc3Cl)c2)ccc1O`, which IC50 (Vero) is on record?
A: 27.2 µg/mL (≈ 61.5 µM)

Q: And the IC50 (HUVEC [1])?
A: 0.4 µg/mL (≈ 0.904 µM)

Q: And the IC50 [2]?
A: > 50 µg/mL

Q: What about the IC50 (B16) of the same compound?
A: 12.8 µg/mL (≈ 29 µM)

Q: What about the inhibition at 2.5 µg/mL (HUVEC [5]) of the same compound?
A: 29%

Q: What about the IC50 (SiHa) of the same compound?
A: 34.4 µg/mL (≈ 77.8 µM)

Q: What about the inhibition at 5 µg/mL (HUVEC [3]) of the same compound?
A: 51%

Q: What about the inhibition at 10 µg/mL (HUVEC [4]) of the same compound?
A: 70%

Q: Which IC50 (Vero) does the source give for `COc1cc(/C=C/C(=O)c2cccc(NC(=O)c3ccc(Cl)c(Cl)c3)c2)ccc1O` here?
A: > 50 µg/mL

Q: And the IC50 (HUVEC [1])?
A: 2.97 µg/mL (≈ 6.71 µM)

Q: And the IC50 [2]?
A: 29.5 µg/mL (≈ 66.6 µM)

Q: And the IC50 (B16)?
A: 3.88 µg/mL (≈ 8.77 µM)

Q: And the IC50 (SiHa)?
A: 25.3 µg/mL (≈ 57.2 µM)

Q: What about the inhibition at 5 µg/mL (HUVEC [3]) of the same compound?
A: 5%

Q: What about the inhibition at 10 µg/mL (HUVEC [4]) of the same compound?
A: 45%

Q: Which results are given for `COc1cc(/C=C/C(=O)c2cccc(NC(=O)c3cc(Cl)cc(Cl)c3)c2)ccc1O`?
A: IC50 (Vero): > 50 µg/mL; IC50 (HUVEC [1]): 0.75 µg/mL (≈ 1.7 µM); IC50 [2]: > 50 µg/mL; IC50 (B16): 4.83 µg/mL (≈ 10.9 µM); inhibition at 2.5 µg/mL (HUVEC [5]): 15%; IC50 (SiHa): 17.7 µg/mL (≈ 40 µM); inhibition at 5 µg/mL (HUVEC [3]): 51%; inhibition at 10 µg/mL (HUVEC [4]): 58%

Q: What does the source list for `COc1cc(/C=C/C(=O)c2cccc(NC(C)=O)c2)ccc1O`?
A: IC50 (Vero): 14.5 µg/mL (≈ 46.5 µM); IC50 (HUVEC [1]): 7.06 µg/mL (≈ 22.7 µM); IC50 [2]: > 50 µg/mL; IC50 (B16): 3.62 µg/mL (≈ 11.6 µM); IC50 (SiHa): 15.8 µg/mL (≈ 50.6 µM); inhibition at 5 µg/mL (HUVEC [3]): 15%; inhibition at 10 µg/mL (HUVEC [4]): 32%

Q: For `CCOC(=O)C(=O)Nc1cccc(C(=O)/C=C/c2ccc(O)c(OC)c2)c1`, which IC50 (Vero) is on record?
A: > 50 µg/mL

Q: And the IC50 (HUVEC [1])?
A: 13.3 µg/mL (≈ 36 µM)

Q: And the IC50 [2]?
A: > 50 µg/mL

Q: And the IC50 (B16)?
A: 7.03 µg/mL (≈ 19 µM)

Q: What about the IC50 (SiHa) of the same compound?
A: > 50 µg/mL

Q: What about the inhibition at 5 µg/mL (HUVEC [3]) of the same compound?
A: 45%

Q: And the inhibition at 10 µg/mL (HUVEC [4])?
A: 66%

Q: With `COc1cc(/C=C/C(=O)CC(=O)/C=C/c2ccc(O)c(OC)c2)ccc1O` [CURCUMIN] as the compound, how does the IC50 (HUVEC [1]) read?
A: 10.8 µg/mL (≈ 29.4 µM)
